In ChEMBL document CHEMBL1144026, “Synthesis and anticonvulsant evaluation of N-substituted isoquinoline AMPA receptor antagonists” (2008):
Active and inactive are the calls of the source. The calls are words filed in the database; no cut-off is given here.

Key:
[1] = species: Mus musculus; assay: Anticonvulsant activity against audiogenic clonus seizures in DBA/2 mouse after 30 mins; type: functional; settings: DBA/2, 0.5 h
Summary of the method: (§1)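 DBA/2 mice aged 22 to 25 days, of either sex, in groups of 10. Dosed ip (0.1 mL/10 g) as a fresh solution in 50% DMSO/50% saline, or given vehicle. After 30 min, 60 s habituation under a dome, then 12–16 kHz, 109 dB sound for 60 s or until tonic extension. Seizure phase incidence and latency were scored. ED50 (≥32 animals, 95% confidence limits) by Litchfield–Wilcoxon.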

[2] = species: Mus musculus; assay: Anticonvulsant activity against audiogenic tonus seizures in DBA/2 mouse after 30 mins; type: functional; settings: DBA/2, 0.5 h; summary of the method: as §1
[3] = (§2) Reduction in AMPA-mediated current in CA1 pyramidal neurons of Wistar rat at 50 uM after 5 mins by patch clamp technique; type: functional, Pyramidal neuron; design: scale not given: the % may be the effect or the level left
Summary of the method: (§3)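 Whole-cell patch clamp of single CA1 pyramidal neurons; pipette 1.5–3 MΩ, K-gluconate-based intracellular solution. (S)-AMPA 5 μM pulsed for 5 s by fast solution changer; test agent bath-perfused 5 min. Peak amplitude minus baseline and current duration from ≥3 consecutive responses per neuron, control vs drug; unpaired t test per neuron, Wilcoxon matched pairs across neurons.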

[4] = system: Pyramidal neuron; assay: as §2; type: functional; summary of the method: as §3

| Compound | ED50 [1] [µmol/kg] | ED50 [2] [µmol/kg] | Activity [3] [%] | Activity [4] |
| --- | --- | --- | --- | --- |
| CCN(CC)C(=O)C(=O)N1CCc2cc(OC)c(OC)cc2C1c1ccc(F)cc1 (stereo unspecified) | > 100 | > 100 | – | – |
| COc1cc2c(cc1OC)C(c1ccc(Br)cc1)N(C(=O)C(=O)N1CCCCC1)CC2 (stereo unspecified) | 60.5 | 41.6 | – | – |
| COc1cc2c(cc1OC)C(c1ccccc1)N(C(=O)C(=O)N1CCCCC1)CC2 (stereo unspecified) | 98.1 | 55.3 | – | – |
| COc1cc2c(cc1OC)C(c1ccccc1)N(C(=O)C(=O)N1CCOCC1)CC2 (stereo unspecified) | > 100 | 72.1 | – | – |
| COc1cc2c(cc1OC)C(c1ccc(Br)cc1)N(C(=O)C(=O)N1CCOCC1)CC2 (stereo unspecified) | > 100 | > 100 | – | – |
| CCN(CC)C(=O)C(=O)N1CCc2cc(OC)c(OC)cc2C1c1ccccc1 (stereo unspecified) | 65.1 | 53.3 | – | – |
| COc1cc2c(cc1OC)C(c1ccc(F)cc1)N(C(=O)C(=O)N1CCOCC1)CC2 (stereo unspecified) | > 100 | 90.2 | – | – |
| COc1cc2c(cc1OC)C(c1ccc(Br)cc1)N(C(=O)CN1CCCCC1)CC2 (stereo unspecified) | 12.7 | 8.17 | – | – |
| COc1cc2c(cc1OC)C(c1ccc(F)cc1)N(C(=O)C(=O)N1CCCC1)CC2 (stereo unspecified) | > 100 | 73 | – | – |
| COc1cc2c(cc1OC)C(c1ccc(Br)cc1)N(C(=O)C(=O)N1CCCC1)CC2 (stereo unspecified) | 89.2 | 45.4 | – | – |
| COc1cc2c(cc1OC)C(c1ccc(F)cc1)N(C(=O)C(=O)N1CCCCC1)CC2 (stereo unspecified) | 44.6 | 38.7 | 60 | – |
| COc1cc2c(cc1OC)C(c1ccc(Cl)cc1)N(C(=O)C(=O)N1CCCCC1)CC2 (stereo unspecified) | 88.4 | 65.3 | – | – |
| CC1=NN=C(c2ccc(N)cc2)c2cc3c(cc2C1)OCO3 | – | – | – | Active |
| CCN(CC)C(=O)C(=O)N1CCc2cc(OC)c(OC)cc2C1c1ccc(Cl)cc1 (stereo unspecified) | 75.9 | 67.7 | – | – |
| COc1cc2c(cc1OC)C(c1ccc(Cl)cc1)N(C(=O)C(=O)N1CCOCC1)CC2 (stereo unspecified) | 91 | 46.9 | – | – |
| COc1cc2c(cc1OC)C(c1ccc(Cl)cc1)N(C(=O)C(=O)N1CCCC1)CC2 (stereo unspecified) | 58.1 | 37.2 | – | – |
| CCN(CC)C(=O)C(=O)N1CCc2cc(OC)c(OC)cc2C1c1ccc(Br)cc1 (stereo unspecified) | > 100 | > 100 | – | – |
| COc1cc2c(cc1OC)C(c1ccccc1)N(C(=O)C(=O)N1CCCC1)CC2 (stereo unspecified) | > 100 | 54.6 | – | – |
